# Reference: ChEMBL document CHEMBL1914438, “Synthesis and biological activity of novel N-cycloalkyl-(cycloalkylaryl)-2-[(3-R-2-oxo-2H-[1,2,4]triazino[2,3-c]quinazoline-6-yl)thio]acetamides” (2011)
# Key:
# Format in all cases: functional
# [1] = tested on: Photobacterium leiognathi; experiment: Antibacterial activity against Photobacterium leiognathi Sh1 assessed as inhibition of bacterial luminescence at 0.1 mg/mL after 10 mins by bioluminometry-based chronic action test; parameters: scale not given: the % may be the effect or the level left; details: in the assay text read “after 16 to 18 hrs” for “after 10 mins”
# Outline: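 Chronic (growth plus luminescence) test with P. leiognathi Sh1 at 10^5 cells/mL in chloride solution, compounds added in DMSO. After 10 min at 25 °C, growth medium added at 1:50 and the mix incubated 16–18 h at 30 °C. Luminescence then measured by bioluminometer as % of untreated control. Tetracycline reference.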
# COLO 205 = experiment: Growth inhibition of human COLO205 cells after 48 hrs by SRB assay; details: COLO 205, 48 h
# Outline: (§1)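 NCI panel of about 60 human tumor lines, 48 h continuous exposure at five 10-fold dilutions from 10^-4 to 10^-8 M. SRB protein staining was read as absorbance at time zero, in untreated controls and at each concentration. GI50 is the concentration giving 50% lower net protein increase than controls. TGI is where Ti = Tz, and LC50 is 50% protein loss versus start.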
# RXF 393 = experiment: Growth inhibition of human RXF393 cells after 48 hrs by SRB assay; details: RXF 393, 48 h
# Outline: (§2)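 NCI 60-cell-line human tumor panel. Cells were inoculated and preincubated for 24–48 h, then exposed continuously to compound for 48 h. Primary screen used a single 10^-5 M concentration. Growth was measured by sulforhodamine B protein staining, read spectrophotometrically, and reported as percent growth versus untreated controls. Selected compounds were also run at five 10-fold dilutions (10^-4 to 10^-8 M) to derive GI50 from time-zero-corrected absorbances.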
# HOP-92 = experiment: Growth inhibition of human HOP92 cells after 48 hrs by SRB assay; details: HOP-92, 48 h; outline: as §1
# MDA-MB-231 [2] = experiment: Growth inhibition of human MDA-MB-231 cells after 48 hrs by SRB assay; details: MDA-MB-231, 48 h; outline: as §1
# OVCAR-4 = experiment: Cytotoxicity against human OVCAR4 cells assessed as cell growth at 10^-5 M after 48 hrs by SRB assay; details: OVCAR-4, 48 h, read-out: Activity
# Outline: (§3)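 NCI human tumor cell line panel from nine cancer types. Each line was inoculated and preincubated 24–48 h, then exposed to a single concentration (10^-5 M) for 48 h. Growth was read by sulforhodamine B protein staining, measured spectrophotometrically. Value reported as percent growth of treated cells relative to untreated controls.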
# PC-3 [3] = experiment: Cytotoxicity against human PC3 cells assessed as cell growth at 10^-5 M after 48 hrs by SRB assay; details: PC-3, 48 h, read-out: Activity; outline: as §3
# Mycobacterium [4] = experiment: Antibacterial activity against Mycobacterium luteum assessed as zone of inhibition at 0.5 mg/mL after 24 hrs by stiff-plate agar-diffusion method; details: read-out: DIZ
# BT-549 = experiment: Cytotoxicity against human BT549 cells assessed as cell growth at 10^-5 M after 48 hrs by SRB assay; details: BT-549, 48 h, read-out: Activity
# Outline: (§4)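 NCI 60-cell-line one-dose primary screen: cells inoculated and preincubated 24–48 h, then test agent added at a single 10^-5 M concentration for a further 48 h. Endpoint is sulforhodamine B protein staining read spectrophotometrically. Reported as percent growth relative to untreated control cells.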
# U-251 [5] = experiment: Cytotoxicity against human U251 cells assessed as cell growth at 10^-5 M after 48 hrs by SRB assay; details: U-251, 48 h, read-out: Activity; outline: as §3
# RPMI-8226 = experiment: Growth inhibition of human RPMI8226 cells after 48 hrs by SRB assay; details: RPMI-8226, 48 h; outline: as §1
# SK-OV-3 = experiment: Cytotoxicity against human SKOV3 cells assessed as cell growth at 10^-5 M after 48 hrs by SRB assay; details: SK-OV-3, 48 h, read-out: Activity; outline: as §3
# Escherichia coli [6] = experiment: Antibacterial activity against Escherichia coli assessed as zone of inhibition at 0.5 mg/mL after 24 hrs by stiff-plate agar-diffusion method; details: read-out: DIZ
# [7] = tested on: Photobacterium leiognathi; experiment: Antibacterial activity against Photobacterium leiognathi Sh1 assessed as inhibition of bacterial luminescence at 0.25 mg/mL after 10 mins by bioluminometry-based acute action test; parameters: scale not given: the % may be the effect or the level left
# Outline: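 Marine P. leiognathi Sh1 (Azov Sea shrimp isolate) diluted in chloride solution to 10^5 cells/mL; compounds suspended in DMSO mixed with 1 mL bacterial suspension. Acute test: 10 min at 25 °C, then bioluminescence measured by bioluminometer as % of compound-free control. Tetracycline reference.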
# Malme-3M = experiment: Growth inhibition of human MALME-3M cells after 48 hrs by SRB assay; outline: as §1
# MDA-MB-231 [8] = experiment: Cytotoxicity against human MDA-MB-231 cells assessed as cell growth at 10^-5 M after 48 hrs by SRB assay; details: MDA-MB-231, 48 h, read-out: Activity; outline: as §4
# IGROV-1 = experiment: Cytotoxicity against human IGROV1 cells assessed as cell growth at 10^-5 M after 48 hrs by SRB assay; details: IGROV-1, 48 h, read-out: Activity; outline: as §4
# MDA-MB-468 = experiment: Cytotoxicity against human MDA-MB-468 cells assessed as cell growth at 10^-5 M after 48 hrs by SRB assay; details: MDA-MB-468, 48 h, read-out: Activity; outline: as §4
# U-251 [9] = experiment: Growth inhibition of human U251 cells after 48 hrs by SRB assay; details: U-251, 48 h; outline: as §2
# NCI-H460 = experiment: Cytotoxicity against human NCI-H460 cells assessed as cell growth at 10^-5 M after 48 hrs by SRB assay; details: NCI-H460, 48 h, read-out: Activity; outline: as §3
# Mycobacterium [10] = experiment: Antibacterial activity against Mycobacterium luteum assessed as zone of inhibition at 0.1 mg/mL after 24 hrs by stiff-plate agar-diffusion method; details: read-out: DIZ
# HOP-62 = experiment: Cytotoxicity against human HOP62 cells assessed as cell growth at 10^-5 M after 48 hrs by SRB assay; details: HOP-62, 48 h, read-out: Activity; outline: as §4
# [11] = Cytotoxicity against human Hs 578T cells assessed as cell growth at 10^-5 M after 48 hrs by SRB assay; details: read-out: Activity; outline: as §4
# PC-3 [12] = experiment: Growth inhibition of human PC3 cells after 48 hrs by SRB assay; details: PC-3, 48 h; outline: as §1
# Escherichia coli [13] = experiment: Antibacterial activity against Escherichia coli assessed as zone of inhibition at 0.1 mg/mL after 24 hrs by stiff-plate agar-diffusion method; details: read-out: DIZ
# MOLT-4 = experiment: Cytotoxicity against human MOLT4 cells assessed as cell growth at 10^-5 M after 48 hrs by SRB assay; details: MOLT-4, 48 h, read-out: Activity; outline: as §3
# [14] = read-out: pLC50 (the source's name) (converted)
structure (smiles),measurement,setting,value
CCC1C2CCC(C2)C1NC(=O)CSc1nc2ccccc2c2nc(=O)c(-c3ccc(OC)cc3)nn12 (configuration not stated),Activity,[1],144%
same,GI50,COLO 205,3.47 µM
same,CC50,COLO 205; [14],> 50.1 µM
same,TGI,COLO 205; read-out: pTGI,> 50.1 µM
same,GI50,RXF 393,1.48 µM
same,CC50,RXF 393; [14],17.4 µM
same,TGI,RXF 393; read-out: pTGI (converted),4.17 µM
same,GI50,HOP-92,0.977 µM
same,CC50,HOP-92; [14],25.7 µM
same,TGI,HOP-92; read-out: pTGI (converted),3.98 µM
same,GI50,MDA-MB-231 [2],3.09 µM
same,CC50,MDA-MB-231 [2]; [14],> 50.1 µM
same,TGI,MDA-MB-231 [2]; read-out: pTGI (converted),20.9 µM
same,growth at 10 µM,OVCAR-4,-58.5%
same,growth at 10 µM,PC-3 [3],55.1%
same,zone of inhibition at 500 µg/mL,Mycobacterium [4],0 mm
same,growth at 10 µM,BT-549,90.9%
same,growth at 10 µM,U-251 [5],-98.9%
same,GI50,RPMI-8226,2.95 µM
same,CC50,RPMI-8226; [14],> 50.1 µM
same,TGI,RPMI-8226; read-out: pTGI (converted),38 µM
same,growth at 10 µM,SK-OV-3,-5.12%
same,zone of inhibition at 500 µg/mL,Escherichia coli [6],0 mm
same,Activity,[7],90.9%
same,GI50,Malme-3M,3.89 µM
same,CC50,Malme-3M; [14],> 50.1 µM
same,TGI,Malme-3M; read-out: pTGI (converted),24.5 µM
same,growth at 10 µM,MDA-MB-231 [8],22.5%
same,growth at 10 µM,IGROV-1,17%
same,growth at 10 µM,MDA-MB-468,-59.5%
same,GI50,U-251 [9],1 µM
same,CC50,U-251 [9]; [14],5.75 µM
same,TGI,U-251 [9]; read-out: pTGI (converted),2.29 µM
same,growth at 10 µM,NCI-H460,56%
same,zone of inhibition at 100 µg/mL,Mycobacterium [10],0 mm
same,growth at 10 µM,HOP-62,-19.5%
same,growth at 10 µM,[11],-9.67%
same,GI50,PC-3 [12],2.82 µM
same,CC50,PC-3 [12]; [14],> 50.1 µM
same,TGI,PC-3 [12]; read-out: pTGI (converted),24.5 µM
same,zone of inhibition at 100 µg/mL,Escherichia coli [13],0 mm
same,growth at 10 µM,MOLT-4,11.4%
